Measurements taken from publication PMC4832308 (Cancer, 2015).

Tested on: patients with advanced solid tumors or multiple myeloma
Experiment: phase 1 dose escalation: safety, tolerability, DLT, MTD
Format: in vivo, human
Method in brief: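 Modified accelerated titration from 7.5 mg, oral daily in 28-day cycles. Single-patient cohorts used 100% increments until the first drug-related grade ≥2 toxicity, then 6-patient cohorts used ~50% steps. A dose with ≥2 DLTs was nontolerated. MTD was the last lower dose with 0–1 of 6 DLTs in cycle 1. Adverse events were graded by NCI CTCAE version 4.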

## CO[C@H]1CC[C@H](N2C(=O)CNc3ncc(-c4ccc(C(C)(C)O)nc4)nc32)CC1 [CC‐223]
45 mg, Any Grade
  Dyspnea (treatment‐related AE): 1 (11) n (%)
  Fatigue (treatment‐related AE): 5 (56) n (%)
  Hyperglycemia (treatment‐related AE): 4 (44) n (%)
  Increased glycosylated hemoglobin (treatment‐related AE): 2 (22) n (%)
  Mucositis (treatment‐related AE): 3 (33) n (%)
  Nausea (treatment‐related AE): 6 (67) n (%)
  Pruritus (treatment‐related AE): 2 (22) n (%)
  Rash (treatment‐related AE): 2 (22) n (%)
  Rash pruritic (treatment‐related AE): 0 n (%)
  Thrombocytopenia (treatment‐related AE): 2 (22) n (%)
  Vomiting (treatment‐related AE): 2 (22) n (%)
45 mg, Grade ≥3
  Arthralgia (treatment‐related AE): 0 n (%)
  Asthenia (treatment‐related AE): 0 n (%)
  Decreased appetite (treatment‐related AE): 0 n (%)
  Diarrhea (treatment‐related AE): 0 n (%)
  Dry mouth (treatment‐related AE): 0 n (%)
  Dysgeusia (treatment‐related AE): 0 n (%)
  Dyspnea (treatment‐related AE): 0 n (%)
  Fatigue (treatment‐related AE): 1 (11) n (%)
  Hyperglycemia (treatment‐related AE): 1 (11) n (%)
  Increased glycosylated hemoglobin (treatment‐related AE): 0 n (%)
  Mucositis (treatment‐related AE): 0 n (%)
  Nausea (treatment‐related AE): 0 n (%)
  Pruritus (treatment‐related AE): 0 n (%)
  Rash (treatment‐related AE): 1 (11) n (%)
  Rash pruritic (treatment‐related AE): 0 n (%)
  Thrombocytopenia (treatment‐related AE): 0 n (%)
  Vomiting (treatment‐related AE): 0 n (%)
60 mg
  Dose interruptions: 7
  Dose reductions: 5
60 mg, Any Grade
  Arthralgia (treatment‐related AE): 2 (29) n (%)
  Asthenia (treatment‐related AE): 3 (43) n (%)
  Decreased appetite (treatment‐related AE): 2 (29) n (%)
  Diarrhea (treatment‐related AE): 5 (71) n (%)
  Dry mouth (treatment‐related AE): 0 n (%)
  Dysgeusia (treatment‐related AE): 1 (14) n (%)
  Dyspnea (treatment‐related AE): 1 (14) n (%)
  Fatigue (treatment‐related AE): 7 (100) n (%)
  Hyperglycemia (treatment‐related AE): 4 (57) n (%)
  Increased glycosylated hemoglobin (treatment‐related AE): 2 (29) n (%)
  Mucositis (treatment‐related AE): 5 (71) n (%)
  Nausea (treatment‐related AE): 3 (43) n (%)
  Pruritus (treatment‐related AE): 0 n (%)
  Rash (treatment‐related AE): 3 (43) n (%)
  Rash pruritic (treatment‐related AE): 2 (29) n (%)
  Thrombocytopenia (treatment‐related AE): 0 n (%)
  Vomiting (treatment‐related AE): 5 (71) n (%)
60 mg, Grade ≥3
  Arthralgia (treatment‐related AE): 1 (14) n (%)
  Asthenia (treatment‐related AE): 0 n (%)
  Decreased appetite (treatment‐related AE): 0 n (%)
  Diarrhea (treatment‐related AE): 1 (14) n (%)
  Dry mouth (treatment‐related AE): 0 n (%)
  Dysgeusia (treatment‐related AE): 0 n (%)
  Dyspnea (treatment‐related AE): 0 n (%)
  Fatigue (treatment‐related AE): 1 (14) n (%)
  Hyperglycemia (treatment‐related AE): 2 (29) n (%)
  Increased glycosylated hemoglobin (treatment‐related AE): 0 n (%)
  Mucositis (treatment‐related AE): 2 (29) n (%)
  Nausea (treatment‐related AE): 0 n (%)
  Pruritus (treatment‐related AE): 0 n (%)
  Rash (treatment‐related AE): 1 (14) n (%)
  Rash pruritic (treatment‐related AE): 2 (29) n (%)
  Thrombocytopenia (treatment‐related AE): 0 n (%)
  Vomiting (treatment‐related AE): 0 n (%)
Overall (N = 28), Any Grade
  Arthralgia (treatment‐related AE): 4 (14) n (%)
  Asthenia (treatment‐related AE): 7 (25) n (%)
  Decreased appetite (treatment‐related AE): 9 (32) n (%)
  Diarrhea (treatment‐related AE): 13 (46) n (%)
  Dry mouth (treatment‐related AE): 3 (11) n (%)
  Dysgeusia (treatment‐related AE): 5 (18) n (%)
  Dyspnea (treatment‐related AE): 3 (11) n (%)
  Fatigue (treatment‐related AE): 18 (64) n (%)
  Hyperglycemia (treatment‐related AE): 12 (43) n (%)
  Increased glycosylated hemoglobin (treatment‐related AE): 4 (14) n (%)
  Mucositis (treatment‐related AE): 11 (39) n (%)
  Nausea (treatment‐related AE): 14 (50) n (%)
  Pruritus (treatment‐related AE): 4 (14) n (%)
  Rash (treatment‐related AE): 7 (25) n (%)
  Rash pruritic (treatment‐related AE): 3 (11) n (%)
  Thrombocytopenia (treatment‐related AE): 3 (11) n (%)
  Vomiting (treatment‐related AE): 9 (32) n (%)
Overall (N = 28), Grade ≥3
  Arthralgia (treatment‐related AE): 1 (4) n (%)
  Asthenia (treatment‐related AE): 0 n (%)
  Decreased appetite (treatment‐related AE): 0 n (%)
  Diarrhea (treatment‐related AE): 1 (4) n (%)
  Dry mouth (treatment‐related AE): 0 n (%)
  Dysgeusia (treatment‐related AE): 0 n (%)
  Dyspnea (treatment‐related AE): 0 n (%)
  Fatigue (treatment‐related AE): 2 (7) n (%)
  Hyperglycemia (treatment‐related AE): 5 (18) n (%)
  Increased glycosylated hemoglobin (treatment‐related AE): 0 n (%)
  Mucositis (treatment‐related AE): 2 (7) n (%)
  Nausea (treatment‐related AE): 0 n (%)
  Pruritus (treatment‐related AE): 0 n (%)
  Rash (treatment‐related AE): 2 (7) n (%)
  Rash pruritic (treatment‐related AE): 2 (7) n (%)
  Thrombocytopenia (treatment‐related AE): 0 n (%)
  Vomiting (treatment‐related AE): 0 n (%)
Total
  Dose interruptions: 22
All patients, any grade
  treatment‐related AE: asthenia: 25%
  treatment‐related AE: decreased appetite: 32%
  treatment‐related AE: fatigue: 64%
  treatment‐related AE: nausea: 50%
  treatment‐related AE: rash: 25%
  treatment‐related AE: vomiting: 32%
All patients, grade ≥3
  treatment‐related AE: hyperglycemia: 18%
At the MTD (45 mg/d)
  patients requiring dose interruptions: 55.6%
  patients requiring dose reductions: 11.1%
Grade ≥3, 30‐mg/d cohort
  treatment‐related hyperglycemia, number of patients: 2 n
Grade ≥3, 45‐mg/d cohort
  treatment‐related hyperglycemia, number of patients: 1 n
Grade ≥3, 60‐mg/d cohort
  treatment‐related hyperglycemia, number of patients: 2 n
Oral daily dosing, 28‐day cycles
  maximum tolerated dosage (MTD): 45 mg/day
overall
  median time to dose reduction: 25 days
Patients receiving doses ≥30 mg/d
  increases in glucose, insulin, and C‐peptide levels: dose‐dependent
Treatment cycle 1, all cohorts
  patients with dose‐limiting toxicities: Four
